Laboratory results taken from ChEMBL document CHEMBL1154067, “Antiviral and cytotoxic activities of aminoarylazo compounds and aryltriazene derivatives” (Bioorg Med Chem, 2009).
pEC50: −log10 of the molar value. The source made the active and inactive calls. The rule behind the calls is not given here.

How the values were obtained:
Poliovirus 1 = test: Antiviral activity against Human poliovirus 1 strain Sabin after 2 days by plaque reduction assay; format: functional; details: Enterovirus C, 48 h
[1] = Cytotoxicity against hamster BHK21 cells assessed as reduction in cell viability after 48 to 96 hrs by MTT assay; format: cell-based, Mesocricetus auratus, BHK-21; details: bhk-21
How it was run: (§1)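 Mock-infected cells in maintenance medium, MDBK at 6 × 10^5 and BHK at 1 × 10^6 cells/mL initial density, with or without serial compound dilutions. Run in parallel with antiviral assays. Viability by MTT after 48–96 h at 37 °C, 5% CO2. CC50 = concentration reducing viability 50%.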

Vero = test: Cytotoxicity against african green monkey Vero 76 cells by crystal violet staining; format: cell-based; details: chlorocebus sabaeus, vero
How it was run: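 Mock-infected Vero 76 seeded at 4 × 10^5 cells/mL, run in parallel with plaque assays, with or without serial compound dilutions. Cell number of monolayers determined by crystal violet staining. CC50 = concentration reducing viable cell number 50%.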

[2] = Cytotoxicity against MDBK cells after 48 to 96 hrs by MTT assay; format: cell-based, Bos taurus; details: cattle, mdbk; how it was run: as §1
[3] = tested on: Respiratory syncytial virus; test: Antiviral activity against Respiratory syncytial virus A2 infected in Vero-76 cells after 5 days by plaque reduction assay; format: functional, organism-based; details: human respiratory syncytial virus, A2, Vero 76, 120 h
[4] = tested on: Human immunodeficiency virus 1; test: Antiviral activity against HIV1 infected in human MT4 cells assessed as inhibition of virus-induced cytopathicity after 4 days by MTT assay; format: functional, organism-based
Yellow fever virus = test: Antiviral activity against Yellow fever virus infected in BHK-21 cells assessed as inhibition of virus-induced cytopathicity after 3 to 4 days by MTT assay; format: functional, organism-based
[5] = tested on: Mammalian orthoreovirus 1; test: Antiviral activity against Reovirus-1 infected in BHK-21 cells assessed as inhibition of virus-induced cytopathicity after 3 to 4 days by MTT assay; format: functional, organism-based; details: Mammalian orthoreovirus 1, BHK-21
How it was run: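 BHK-21 cells seeded at 5 × 10^4 cells/well, grown overnight to confluent monolayers at 37 °C in 5% CO2, then infected at m.o.i. 0.01 in serum-free medium. One hour later, MEM Earle's with 1% final inactivated FCS added, with or without serial compound dilutions. Viability read by MTT after 3–4 days at 37 °C. EC50 is the concentration giving 50% protection from cytopathogenicity.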

Vaccinia virus = test: Antiviral activity against Vaccinia virus after 3 days by plaque reduction assay; format: functional, organism-based; details: Orthopoxvirus vaccinia
[6] = tested on: Vesicular stomatitis virus; test: Antiviral activity against Vesicular stomatitis virus after 2 days by plaque reduction assay; format: functional, organism-based
Human alphaherpesvirus 1 = test: Antiviral activity against HSV1 infected in Vero-76 cells after 3 days by plaque reduction assay; format: functional, organism-based; details: Human alphaherpesvirus 1, Vero 76, 72 h
Coxsackievirus B2 = test: Antiviral activity against Coxsackie virus type B2 virus infected in african green monkey Vero-76 cells after 3 days by plaque reduction assay; format: functional, organism-based; details: Enterovirus B, Vero 76, 72 h
How it was run: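 Vero 76 cells seeded at 2 × 10^5 cells/well, grown overnight to confluence at 37 °C in 5% CO2, then infected at 50–100 PFU/well. Unadsorbed virus removed. Overlay of DMEM with 1% inactivated FCS and 0.75% methylcellulose, with or without serial compound dilutions. After 3 days at 37 °C, fixed and stained with crystal violet in PBS/50% ethanol; plaques counted. EC50 is the concentration reducing plaque number by 50%.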

MT4 = test: Cytotoxicity against human MT4 cells after 96 hrs by MTT assay; format: cell-based; details: mt4, 96 h
How it was run: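 Exponentially growing mock-infected MT-4 seeded at 1 × 10^5 cells/mL in RPMI-1640 with 10% FCS, penicillin and streptomycin. Incubated with or without serial compound dilutions at 37 °C, 5% CO2. Viability by MTT after 96 h. CC50 = concentration reducing viability 50%.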

Compound	pEC50 (Poliovirus 1)	CC50 [1] [µM]	CC50 (Vero) [µM]	CC50 [2] [µM]	pEC50 [3]	inhibition [4]	pEC50 (Yellow fever virus)	pEC50 [5]	Activity (Vaccinia virus)	Activity [6]	pEC50 (Human alphaherpesvirus 1)	pEC50 (Coxsackievirus B2)	CC50 (MT4) [µM]
FC(F)(F)c1cccc(/N=N/N2CCCC2)c1	< 4.00	> 100	> 100	> 100	< 4.00	inactive	< 4.00	< 4.00	inactive	inactive	< 4.00	< 4.00	> 100
O=c1cccc2n1CC1CC2CN(/N=N/c2cccc([N+](=O)[O-])c2)C1 (stereo not drawn)	< 4.05	> 100	90	> 100	≤ 4.05	inactive	< 4.00	4.10	inactive	inactive	< 4.05	< 4.05	> 100
O=[N+]([O-])c1cccc(/N=N/N2CCCC2)c1	4.52	42	80	> 100	5.10	inactive	< 4.38	< 4.38	inactive	inactive	< 4.10	< 4.10	66
Fc1ccc(F)c(/N=N/N2CCCC2)c1	4.36	> 100	> 100	> 100	< 4.00	inactive	< 4.00	< 4.00	inactive	inactive	< 4.00	4.46	> 100
O=[N+]([O-])c1cccc(/N=N/N2CCCCC2)c1	< 4.08	> 100	83	> 100	< 4.08	inactive	< 4.00	< 4.00	inactive	inactive	< 4.08	< 4.08	> 100
O=[N+]([O-])c1ccc(/N=N/N2CCCC2)cc1	4.82	≥ 100	90	> 100	4.22	inactive	< 4.00	< 4.00	inactive	inactive	< 4.05	< 4.05	≥ 100
c1ccc(/N=N/N2CCCCC2)cc1	< 4.00	> 100	> 100	> 100	< 4.00	inactive	< 4.00	< 4.00	inactive	inactive	< 4.00	< 4.00	> 100
O=c1cccc2n1CC1CC2CN(/N=N/c2ccc(Cl)cc2)C1 (stereo not drawn)	< 4.26	85	55	97	< 4.26	inactive	< 4.07	< 4.07	inactive	inactive	< 4.26	< 4.26	46
c1ccc(N=NNc2ccccc2)cc1	–	> 100	90	> 100	–	–	–	–	–	–	–	–	47
CCOC(=O)N1CCN(/N=N/c2ccccc2)CC1	< 4.05	> 100	90	> 100	< 4.05	inactive	< 4.00	< 4.00	inactive	inactive	< 4.05	4.52	100
CN1CCN(/N=N/c2ccccc2)CC1	< 4.35	70	45	> 100	< 4.35	inactive	< 4.15	< 4.15	inactive	inactive	< 4.35	4.85	65
COc1ccc(/N=N/N2CCCC2)cc1	< 4.05	≥ 100	90	60	< 4.05	inactive	< 4.00	< 4.00	inactive	inactive	< 4.05	< 4.05	68
Brc1ccc(/N=N/N2CCCCC2)cc1	< 4.00	> 100	> 100	> 100	4.14	inactive	< 4.00	< 4.00	inactive	inactive	< 4.00	4.60	> 100
Brc1cccc(/N=N/N2CCCCC2)c1	< 4.07	> 100	85	> 100	< 4.07	inactive	< 4.00	< 4.00	inactive	inactive	< 4.07	< 4.07	> 100
O=C1CCN(/N=N/c2ccccc2)CC1	< 4.22	90	60	≥ 100	< 4.22	inactive	< 4.05	< 4.05	inactive	inactive	< 4.22	4.89	> 100
Clc1cccc(/N=N/N2CCCCC2)c1	< 4.00	> 100	> 100	> 100	< 4.00	inactive	< 4.00	< 4.00	inactive	inactive	< 4.00	< 4.00	> 100
Brc1cccc(/N=N/N2CCCC2)c1	< 4.00	> 100	≥ 100	> 100	< 4.00	inactive	< 4.00	< 4.00	inactive	inactive	< 4.00	< 4.00	> 100
c1ccc(/N=N/N2CCCC2)cc1	< 4.00	≥ 100	> 100	> 100	≤ 4.00	inactive	< 4.00	< 4.00	inactive	inactive	< 4.00	< 4.00	> 100
CN1CCN(/N=N/c2cc(F)ccc2F)CC1	< 4.00	> 100	≥ 100	> 100	< 4.00	inactive	4.30	4.52	inactive	inactive	4.19	4.15	> 100
